# Test results as given in ChEMBL document CHEMBL1138987, “Development of cyclic gamma-MSH analogues with selective hMC3R agonist and hMC3R/hMC5R antagonist activities” (J Med Chem, 2006).
# What was measured:
# Melanocortin receptor 3 [1] = target: T1, Melanocortin receptor 3 (Homo sapiens, UniProt P41968); assay: Inhibitory activity against hMC3R transfected in HEK293 cells; assay type: cell-based
# Summary of the method: (§1)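 Competition binding on whole HEK293 cells stably expressing the human receptor, seeded 48 h prior. Binding buffer was MEM, 25 mM HEPES pH 7.4, 0.2% BSA, 1,10-phenanthroline, leupeptin and bacitracin. Cells washed and lysed, then gamma counted. IC50 from nonlinear least-squares fit; mean of two experiments in triplicate.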
# Melanocortin receptor 3 [2] = target: T1, Melanocortin receptor 3; assay: Activity against hMC3R transfected in HEK293 cells by intracellular cAMP accumulation; assay type: functional, cell-based
# Summary of the method: (§2)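 HEK293 cells stably transfected with human receptor, grown to confluence in MEM with 10% FBS, seeded 48 h before assay. Cells preincubated 1 min at 37 °C in EBSS with IBMX (0.5 mM stock). Peptide added (10^-10 to 10^-5 M), 3 min at 37 °C. Stopped with ice-cold Tris/EDTA, boiled, cAMP measured by competitive binding kit. EC50 from nonlinear least-squares fit; mean of two experiments in triplicate.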
# [3] = target: T2, Melanocyte-stimulating hormone receptor (Homo sapiens, UniProt Q01726); assay: Activity against hMC1R transfected in HEK293 cells by intracellular cAMP accumulation; assay type: functional, cell-based; summary of the method: as §2
# Melanocortin receptor 4 [4] = target: T3, Melanocortin receptor 4 (Homo sapiens, UniProt P32245); assay: Activity against hMC4R transfected in HEK293 cells by intracellular cAMP accumulation; assay type: functional, cell-based; summary of the method: as §2
# [5] = target: T2, Melanocyte-stimulating hormone receptor; assay: Inhibitory activity against hMC1R transfected in HEK293 cells; assay type: cell-based; summary of the method: as §1
# Target sequence in this assay (Q01726 whole entry): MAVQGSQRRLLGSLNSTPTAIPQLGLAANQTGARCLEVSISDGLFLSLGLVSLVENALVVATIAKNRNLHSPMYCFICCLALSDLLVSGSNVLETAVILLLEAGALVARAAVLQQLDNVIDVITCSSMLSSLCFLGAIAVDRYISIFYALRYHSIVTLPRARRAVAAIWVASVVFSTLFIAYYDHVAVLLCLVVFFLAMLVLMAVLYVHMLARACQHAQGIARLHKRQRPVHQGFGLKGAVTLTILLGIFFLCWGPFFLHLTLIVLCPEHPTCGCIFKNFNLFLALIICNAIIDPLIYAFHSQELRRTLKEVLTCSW
# Melanocortin receptor 4 [6] = target: T3, Melanocortin receptor 4; assay: Inhibitory activity against hMC4R transfected in HEK293 cells; assay type: cell-based; summary of the method: as §1
# Melanocortin receptor 5 [7] = target: T4, Melanocortin receptor 5 (Homo sapiens, UniProt P33032); assay: Activity against hMC5R transfected in HEK293 cells by intracellular cAMP accumulation; assay type: functional, cell-based; summary of the method: as §2
# Melanocortin receptor 5 [8] = target: T4, Melanocortin receptor 5; assay: Inhibitory activity against hMC5R transfected in HEK293 cells; assay type: cell-based; summary of the method: as §1
# T4 sequence (P33032 whole entry): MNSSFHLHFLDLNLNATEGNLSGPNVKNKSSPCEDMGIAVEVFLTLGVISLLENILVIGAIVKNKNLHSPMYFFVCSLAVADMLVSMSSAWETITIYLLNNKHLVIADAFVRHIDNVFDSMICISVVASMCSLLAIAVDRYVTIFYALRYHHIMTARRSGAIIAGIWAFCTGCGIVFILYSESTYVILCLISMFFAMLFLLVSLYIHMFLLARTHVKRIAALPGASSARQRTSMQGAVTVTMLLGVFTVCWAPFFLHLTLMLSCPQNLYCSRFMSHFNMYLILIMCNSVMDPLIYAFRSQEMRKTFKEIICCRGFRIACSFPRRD
# T1 sequence (P41968 whole entry): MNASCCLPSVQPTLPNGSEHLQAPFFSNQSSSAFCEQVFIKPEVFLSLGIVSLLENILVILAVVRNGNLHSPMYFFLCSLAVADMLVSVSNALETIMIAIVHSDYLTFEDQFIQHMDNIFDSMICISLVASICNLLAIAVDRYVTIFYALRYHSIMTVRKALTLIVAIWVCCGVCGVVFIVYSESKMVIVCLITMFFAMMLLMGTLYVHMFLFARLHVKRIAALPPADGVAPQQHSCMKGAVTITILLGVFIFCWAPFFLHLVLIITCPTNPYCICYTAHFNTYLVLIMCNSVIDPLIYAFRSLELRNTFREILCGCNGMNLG
# T3 sequence (P32245 whole entry): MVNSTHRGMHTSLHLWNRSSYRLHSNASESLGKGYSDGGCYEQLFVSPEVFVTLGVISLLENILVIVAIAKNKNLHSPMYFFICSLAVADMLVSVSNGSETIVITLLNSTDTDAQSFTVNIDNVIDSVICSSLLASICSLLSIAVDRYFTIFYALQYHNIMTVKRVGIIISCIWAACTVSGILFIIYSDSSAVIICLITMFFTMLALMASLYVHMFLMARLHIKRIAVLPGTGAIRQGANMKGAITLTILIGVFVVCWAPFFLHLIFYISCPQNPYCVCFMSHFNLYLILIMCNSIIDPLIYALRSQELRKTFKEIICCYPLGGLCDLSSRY
IC50 (Melanocortin receptor 3 [1]) [nM],%max (Melanocortin receptor 3 [2]) [%],EC50 (Melanocortin receptor 3 [2]) [nM],%max [3] [%],EC50 [3] [nM],%max (Melanocortin receptor 4 [4]) [%],EC50 (Melanocortin receptor 4 [4]) [nM],IC50 [5] [nM],IC50 (Melanocortin receptor 4 [6]) [nM],%max (Melanocortin receptor 5 [7]) [%],EC50 (Melanocortin receptor 5 [7]) [nM],IC50 (Melanocortin receptor 5 [8]) [nM],Kb (Melanocortin receptor 3 [2]; read-out: pA2 (converted)) [nM],Kb (Melanocortin receptor 5 [7]; read-out: pA2 (converted)) [nM],Compound
600,108,27,0,> 10000,25,3000,> 10000,2500,75,180,110,–,–,CCCC[C@@H]1NC(=O)CC[C@@H](C(N)=O)NC(=O)[C@H](Cc2c[nH]c3ccccc23)NC(=O)[C@H](CCCN=C(N)N)NC(=O)[C@@H](Cc2ccccc2)NC(=O)[C@H](C(C)C)NC1=O
1.4,0,> 10000,0,> 1000,50,130,1000,65,0,> 10000,1.4,–,–,CCCC[C@@H]1NC(=O)CC[C@@H](C(N)=O)NC(=O)[C@H](Cc2c[nH]c3ccccc23)NC(=O)[C@H](CCCN=C(N)N)NC(=O)[C@@H](Cc2ccc3ccccc3c2)NC(=O)[C@H](CCC(N)=O)NC1=O
> 10000,0,> 10000,0,> 10000,0,> 10000,> 10000,150,0,> 10000,> 10000,–,–,CCCC[C@@H]1NC(=O)CC[C@@H](C(N)=O)NC(=O)[C@H](Cc2c[nH]c3ccccc23)NC(=O)[C@H](CCCN=C(N)N)NC(=O)[C@@H](Cc2ccccc2)NC(=O)[C@H](CC(=O)O)NC1=O
1.7,0,> 10000,0,> 10000,13,16,4000,180,0,> 10000,2.2,3.98,2,CCCC[C@@H]1NC(=O)CC[C@@H](C(N)=O)NC(=O)[C@H](Cc2c[nH]c3ccccc23)NC(=O)[C@H](CCCN=C(N)N)NC(=O)[C@@H](Cc2ccc3ccccc3c2)NC(=O)[C@H](C(C)C)NC1=O
13,0,> 10000,0,> 10000,0,> 10000,> 10000,1000,0,> 10000,10,–,–,CCCC[C@@H]1NC(=O)CC[C@@H](C(N)=O)NC(=O)[C@H](Cc2c[nH]c3ccccc23)NC(=O)[C@H](CCCN=C(N)N)NC(=O)[C@@H](Cc2ccc3ccccc3c2)NC(=O)[C@@H]2CCCN2C1=O
140,7,2800,0,> 10000,0,> 10000,> 10000,34,0,> 10000,44,–,–,CCCC[C@@H]1NC(=O)CC[C@@H](C(N)=O)NC(=O)[C@H](Cc2c[nH]c3ccccc23)NC(=O)[C@H](CCCN=C(N)N)NC(=O)[C@@H](Cc2ccc3ccccc3c2)NC(=O)[C@H](CCC(=O)O)NC1=O
–,0,–,0,–,0,–,–,–,0,–,–,–,–,CCCC[C@@H]1NC(=O)CC[C@@H](C(N)=O)NC(=O)[C@H](Cc2c[nH]c3ccccc23)NC(=O)[C@H](CCCN=C(N)N)NC(=O)[C@@H](Cc2ccc3ccccc3c2)NC(=O)[C@H](Cc2c[nH]cn2)NC1=O

Compound,IC50 (Melanocortin receptor 3 [1]) [nM],%max (Melanocortin receptor 3 [2]) [%],EC50 (Melanocortin receptor 3 [2]) [nM],%max [3] [%],EC50 [3] [nM],%max (Melanocortin receptor 4 [4]) [%],EC50 (Melanocortin receptor 4 [4]) [nM],IC50 [5] [nM],IC50 (Melanocortin receptor 4 [6]) [nM],%max (Melanocortin receptor 5 [7]) [%],EC50 (Melanocortin receptor 5 [7]) [nM],IC50 (Melanocortin receptor 5 [8]) [nM],Kb (Melanocortin receptor 3 [2]; read-out: pA2 (converted)) [nM],Kb (Melanocortin receptor 5 [7]; read-out: pA2 (converted)) [nM]
CCCC[C@@H]1NC(=O)CC[C@@H](C(N)=O)NC(=O)[C@H](Cc2c[nH]c3ccccc23)NC(=O)[C@H](CCCN=C(N)N)NC(=O)[C@@H](Cc2ccccc2)NC(=O)[C@H](CCC(N)=O)NC1=O,270,–,1700,–,1000,–,> 10000,1000,> 10000,–,300,500,–,–
CCCC[C@@H]1NC(=O)CC[C@@H](C(N)=O)NC(=O)[C@H](Cc2c[nH]c3ccccc23)NC(=O)[C@H](CCCN=C(N)N)NC(=O)[C@@H](Cc2ccccc2)NC(=O)[C@@H]2CCCN2C1=O,2700,–,> 10000,–,> 10000,–,10000,> 10000,2700,–,850,400,–,–
CCCC[C@@H]1NC(=O)CC[C@@H](C(N)=O)NC(=O)[C@H](Cc2c[nH]c3ccccc23)NC(=O)[C@H](CCCN=C(N)N)NC(=O)[C@@H](Cc2ccc3ccccc3c2)NC(=O)[C@H](CCCN=C(N)N)NC1=O,2.6,–,> 10000,–,> 10000,–,530,1500,77,–,> 10000,2.3,–,–
CCCC[C@@H]1NC(=O)CC[C@@H](C(N)=O)NC(=O)[C@H](Cc2c[nH]c3ccccc23)NC(=O)[C@H](CCCN=C(N)N)NC(=O)[C@@H](Cc2ccccc2)NC(=O)[C@H](CCCN=C(N)N)NC1=O,140,–,1.2,–,> 10000,–,174,1400,270,–,> 10000,68,–,–
CCCC[C@@H]1NC(=O)CC[C@@H](C(N)=O)NC(=O)[C@H](Cc2c[nH]c3ccccc23)NC(=O)[C@H](CCCN=C(N)N)NC(=O)[C@@H](Cc2ccc3ccccc3c2)NC(=O)[C@H](CC(=O)O)NC1=O,820,–,> 10000,–,> 10000,–,> 10000,> 10000,170,–,> 10000,220,–,–
CCCC[C@@H]1NC(=O)CC[C@@H](C(N)=O)NC(=O)[C@H](Cc2c[nH]c3ccccc23)NC(=O)[C@H](CCCN=C(N)N)NC(=O)[C@@H](Cc2ccccc2)NC(=O)[C@H]2CCCN2C1=O,–,0,–,0,–,0,–,–,–,10,–,–,–,–
CCCC[C@@H]1NC(=O)CC[C@@H](C(N)=O)NC(=O)[C@H](Cc2c[nH]c3ccccc23)NC(=O)[C@H](CCCN=C(N)N)NC(=O)[C@@H](Cc2ccccc2)NC(=O)[C@@H](CCCN=C(N)N)NC1=O,–,112,–,0,–,63,–,–,–,0,–,–,–,–
CCCC[C@@H]1NC(=O)CC[C@@H](C(N)=O)NC(=O)[C@H](Cc2c[nH]c3ccccc23)NC(=O)[C@H](CCCN=C(N)N)NC(=O)[C@@H](Cc2ccc3ccccc3c2)NC(=O)[C@@H](CCCN=C(N)N)NC1=O,–,0,–,0,–,10,–,–,–,0,–,–,–,–
CCCC[C@@H]1NC(=O)CC[C@@H](C(N)=O)NC(=O)[C@H](Cc2c[nH]c3ccccc23)NC(=O)[C@H](CCCN=C(N)N)NC(=O)[C@@H](Cc2ccc3ccccc3c2)NC(=O)[C@@H](CC(=O)O)NC1=O,–,0,–,0,–,0,–,–,–,0,–,–,–,–
CCCC[C@@H]1NC(=O)CC[C@@H](C(N)=O)NC(=O)[C@H](Cc2c[nH]c3ccccc23)NC(=O)[C@H](CCCN=C(N)N)NC(=O)[C@@H](Cc2ccccc2)NC(=O)[C@@H](CCC(N)=O)NC1=O,–,60,–,20,–,0,–,–,–,8,–,–,–,–
CCCC[C@@H]1NC(=O)CC[C@@H](C(N)=O)NC(=O)[C@H](Cc2c[nH]c3ccccc23)NC(=O)[C@H](CCCN=C(N)N)NC(=O)[C@@H](Cc2ccccc2)NC(=O)[C@@H](CCC(=O)O)NC1=O,–,54,–,0,–,0,–,–,–,0,–,–,–,–
